In ChEMBL document CHEMBL4513216, “Probing the Open Global Health Chemical Diversity Library for Multistage-Active Starting Points for Next-Generation Antimalarials” (ACS Infect Dis, 2020) one finds cytotoxicity data, which are given here for 95 compounds.

The data set is described as follows: Toxicity liver stage against HepG2, at 10uM. Format: cell-based. On the set-up: test concentration 10 uM, cell line HepG2-A16-CD81EGFP. The following applies: human, HepG2-A16-CD81EGFP cells; read-out: INHIBITION
In short, it runs like this:
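Uninfected HepG2-A16-CD81EGFP cells, 3 × 10^3 per well, 1536-well, plated on prespotted compound at 10 μM final, parasite-free screening media added to match infected plates; puromycin 10 μM positive, DMSO 0.5% negative; run in parallel with 48 h PbLuc assay at 37 °C, 5% CO2; viability by CellTiter-Glo luminescence, normalized to controls.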
Take `Cn1c(C(=O)NC2CC2)nc2c1CCN(c1ncccn1)C2`: the cytotoxicity at 10 µM was -4.75%. Turning to `Cc1cccc(CN2C[C@@H](NC(=O)C3CCC3)[C@H]3COC[C@H]32)n1`, the cytotoxicity at 10 µM was 4.83%. In the case of `O=C(c1ccnnc1)N1C[C@@H]2CN(c3ncccn3)C[C@@H]2C1`, the cytotoxicity at 10 µM came to 7.19%.

On to `Cn1cc(CN2CCc3ncn(C)c3C2COCc2ccccc2)cn1` (stereo not given), for which the cytotoxicity at 10 µM was determined as 9.19%. For the compound `CC(C)n1[nH]c(=O)c2c1NC(=O)CSC2c1cccc(OCC(N)=O)c1` (stereo not given), the cytotoxicity at 10 µM is 8.46%.

Regarding `CC1=Nc2c(c(O)nn2C(C)C)C(c2cnn(C)c2)S1` (stereo not given), the cytotoxicity at 10 µM was 10.8%.

For the compound `Cn1c(C(F)(F)F)nn(CCNC(=O)c2cnc3ccccc3n2)c1=O`, the cytotoxicity at 10 µM was -20%. `CCN1CCN(C(=O)C(C)n2cc(Br)cn2)CC1` (stereo not given): the cytotoxicity at 10 µM amounted to 6.39%.

On to `CCS(=O)(=O)N1CCCCC1c1nc(CC(C)C)no1` (stereo not given), for which the cytotoxicity at 10 µM came to 0.253%. With `Cc1cc(NC2CC3(CCN(Cc4ncccc4F)C3)C2)ncn1` (stereo not given), the cytotoxicity at 10 µM was determined as 0.0666%. On to `Cc1nccn1[C@@H]1CC[C@@H](NC(=O)CCOc2ccccc2)[C@H]1O`, for which the cytotoxicity at 10 µM was -12.7%. For the compound `Fc1ccccc1CN1CCC[C@H](Cn2nnc(-c3cccs3)n2)C1`, the cytotoxicity at 10 µM was -0.152%.

For `CNc1cncc(C2CCCN2C(=O)CCn2ccnc2C(C)C)n1` (stereo not given), the cytotoxicity at 10 µM turned out to be 3.36%.

Take `Cc1nc(Nc2nnc(C)s2)cc(C2CCCN2C)n1` (stereo not given): the cytotoxicity at 10 µM turned out to be 8.67%. The figure for `CC(=O)N1CCCC1c1nccc(C)n1` (stereo not given) is 1.31%; for `CS(=O)(=O)N1CC2(CCN(CC3CC3)C2)Cc2ccccc21` (stereo not given) it is -1.93%. As for `O=C(c1ccc(Cl)s1)N1CCC2(CNS(=O)(=O)c3cnccc3O2)C1` (stereo not given), the cytotoxicity at 10 µM amounted to 15.5%. The figure for `COc1ccncc1NCc1cscn1` is 6.44%. Regarding `COc1ccc(-c2nnc(C(C)N3CCOC(C)(C)C3)o2)cc1` (stereo not given), the cytotoxicity at 10 µM was 2.62%. For `Cc1nc(C)c(S(=O)(=O)NC(=O)c2ccsc2)s1` the value was -6.85%; for `CCCN(CC1CC1)C(=O)Nc1ccc(N2CCSCC2)cc1C`, 3.05%. Turning to `CCOCCOC(C)C(=O)NCc1ccc(N2CCCCC2)cc1` (stereo not given), the cytotoxicity at 10 µM was 11.6%. For the compound `CCCn1cc(NC2CCSCC2)cn1`, the cytotoxicity at 10 µM was -1.88%. For the compound `COc1ncccc1CNCc1c(C(C)C)nn(C)c1Cl`, the cytotoxicity at 10 µM is -3.74%. On to `O=C(CN1CCCCCC1=O)NCC1CCN(c2ccccc2)C1` (stereo not given), for which the cytotoxicity at 10 µM was -6.5%. With `COc1cc(NC(=O)NC(C2CC2)C2CC2)ccc1N1CCOC1=O`, the cytotoxicity at 10 µM turned out to be 4.63%. For `CCn1cc(NC(=O)C2CCN(Cc3ccccc3)CC2)cn1` the value was 2.41%; for `Cc1cnc(CN(C)C2CCN(Cc3sc(C)nc3C)C2)o1` (stereo not given), 3.45%. As for `CCOC(=O)N1CCN(C(=O)C2CC(=O)N(c3ccccc3Br)C2)CC1` (stereo not given), the cytotoxicity at 10 µM is -7.22%. The figure for `O=C(Nc1nncs1)NC1CCCc2c1cnn2CCO` (stereo not given) is -17.2%; for `CCc1noc(C(C)N(C)CC(=O)Nc2ccccc2Cl)n1` (stereo not given) it is -0.0195%; for `COc1ccc(COCC(=O)NC2CCc3nc(C)cn3C2)cc1` (stereo not given) it is 1.6%. `Cc1nnc(CN(C)C2CCN(CCc3cccs3)C2)n1C` (stereo not given): the cytotoxicity at 10 µM was -3.67%. Turning to `CNS(=O)(=O)CC1CCCN1C(=O)c1ccc2cc[nH]c2c1` (stereo not given), the cytotoxicity at 10 µM was -0.651%. For `O=c1c2cccnc2cnn1CC(O)c1ccc(Br)cc1` (stereo not given), the cytotoxicity at 10 µM is -2.59%. `COCc1cc(N(CC(F)F)C2CC2)n2ncnc2n1`: the cytotoxicity at 10 µM is -3.94%. Regarding `COCCN1CCC(Nc2ccc(C#N)cc2F)CC1`, the cytotoxicity at 10 µM was -3.68%. For `COc1cc(I)c(Cl)cc1C(=O)N(C)CC(=O)NC(C)(C)C` the value was 15.4%. Take `CN(Cc1nnc(C2CC2)n1C)S(=O)(=O)c1ccccc1F`: the cytotoxicity at 10 µM worked out at 16.8%.

As to `C[C@H](CCO)NS(=O)(=O)c1ccc(Br)cn1`, the cytotoxicity at 10 µM is -8.63%. As for `CC(C)C(C(=O)N1CCCN(Cc2cnn(C)c2)CC1)n1cncn1` (stereo not given), the cytotoxicity at 10 µM is -4.52%. For `Cc1nc(CN2CCC(N(C)Cc3noc(C(C)C)n3)C2)cs1` (stereo not given) the value was -14.1%.

For the compound `COc1ccccc1CC(=O)NCCCN1CCCC1C(=O)N(C)C` (stereo not given), the cytotoxicity at 10 µM is -13%. Consider `O=C(CN(Cc1cccnc1)CC1CCCO1)Nc1ccc(F)cc1` (stereo not given), for which the cytotoxicity at 10 µM is -10.7%. For `CC(C)NC(=O)c1noc2c1CN(Cc1cnn(C)c1)CC2` the value was 6.59%.

Regarding `Cc1cc(C(=O)N2CCC[C@]3(C[C@@H](OCC4CC4)CO3)C2)no1`, the cytotoxicity at 10 µM is -78.9%.

Regarding `O=C(c1cnc(-c2cccnc2)nc1)N1CCC(c2ccncc2)CC1`, the cytotoxicity at 10 µM is -13.7%. On to `Cc1ccc(C(C(=O)NCCN2CCCCCC2)N(C)C)cc1` (stereo not given), for which the cytotoxicity at 10 µM is -3.12%. As to `Cc1ccccc1CN1CCN(C(=O)CCn2ccccc2=O)CC1`, the cytotoxicity at 10 µM turned out to be 3.57%.

`O=C(c1cc(Cl)ccc1OC1CCN(C2CCCC2)CC1)N1CC(O)C1`: the cytotoxicity at 10 µM was -16.2%. The figure for `CCn1c(C2CCN(C(=O)c3cc(CC(C)C)on3)CC2)nn(C)c1=O` is -3.89%.

Turning to `CCc1cn[nH]c1C1CCN(C(=O)c2cccc(O)c2C)CC1`, the cytotoxicity at 10 µM was 2.28%. For `Cc1noc(C)c1C(=O)N1CCCC(c2nccn2Cc2cscn2)C1` (stereo not given) the value was 2.11%. In the case of `CC(=O)N1CCc2c(nc(N(C)C)nc2N(C)CCCC2CCCO2)C1` (stereo not given), the cytotoxicity at 10 µM was found to be 7.92%. Turning to `O=C(O)[C@@H]1CN(CC2CCC2)C[C@H]1c1ccc(F)cc1`, the cytotoxicity at 10 µM is -3.62%. For the compound `CN1CCN(Cc2ccccc2Cl)CC12CCC(=O)N(CC1CC1)CC2` (stereo not given), the cytotoxicity at 10 µM is -3.94%. With `CCc1nc(C)sc1CN1CC[C@@](O)(CCOC)[C@H](C)C1`, the cytotoxicity at 10 µM is -1.18%. As for `Cc1ccc(F)c(C(=O)N2C[C@@H](C(=O)O)[C@H](c3ccncc3)C2)c1Cl`, the cytotoxicity at 10 µM is -2.37%. Consider `CCC(Oc1ccc(N(C)S(C)(=O)=O)cc1)C(=O)N(C)C` (stereo not given), for which the cytotoxicity at 10 µM was -4.97%.

Regarding `Cc1ncccc1OC1(C(=O)NCCCN2CCOCC2)CCNCC1`, the cytotoxicity at 10 µM was -10.8%. Consider `CC(C)C(=O)N1CCN(C(=O)c2cc(C(C)C)on2)[C@H]2CS(=O)(=O)C[C@H]21`, for which the cytotoxicity at 10 µM is -19%. The figure for `COCCNC(=O)Nc1ccc(-n2cncn2)c(C(F)(F)F)c1` is -5.92%; for `Fc1ccc(-c2cnc(CN3CCn4c(nnc4C4CC4)C3)o2)cc1` it is -13.4%. Consider `CN(C)C(=O)CS(=O)(=O)Cc1cc(Cl)c2c(c1)OCCCO2`, for which the cytotoxicity at 10 µM was -5.08%. Turning to `COc1ccc(OCCCNC(=O)NCc2csc(C)n2)cc1`, the cytotoxicity at 10 µM is -7.54%. In the case of `CN(Cc1ccccc1)CC(O)Cn1cnc2c(cnn2C)c1=O` (stereo not given), the cytotoxicity at 10 µM was determined as 1.53%. As for `CC(C)c1nn(C)c(N2CCOCC2)c1CNCCS(C)(=O)=O`, the cytotoxicity at 10 µM was -8.36%. `c1cnn(CC2CCCCN2Cc2cn3ccsc3n2)c1` (stereo not given): the cytotoxicity at 10 µM is -7.08%. `COc1cccc(COCC(=O)N2CCC(CC(N)=O)CC2)c1`: the cytotoxicity at 10 µM is -4.56%.

Turning to `CCn1c(CN2CCN(CC(N)=O)CC2)nc2c(F)cccc21`, the cytotoxicity at 10 µM was -9.88%. For the compound `CCOc1ccc(C#N)cc1NCC(=O)Nc1cc(F)ccc1F`, the cytotoxicity at 10 µM was -9.47%. Consider `CNC(=O)[C@@H]1CN(C(=O)C(C)C)C[C@H]1c1ccnc(N2CCCC2)n1`, for which the cytotoxicity at 10 µM amounted to 0.791%. The figure for `CNC(=O)N1Cc2cc(F)ccc2C2(CCN(C)CC2)C1` is 0.595%; for `COc1ccc(-c2cnc(N(C)C)nc2C2CNCCO2)cc1` (stereo not given) it is -1.4%; for `O=C(O)c1c(-c2ccoc2)ncc2c1CCN(C1CCOC1)C2` (stereo not given) it is 17%.

On to `CN1CCO[C@@H]2CN(S(=O)(=O)c3ccccc3F)CC[C@@H]2C1`, for which the cytotoxicity at 10 µM turned out to be 1.35%.

For the compound `CNC(=O)[C@H]1C[C@@H]2CCN(c3nnc(C)s3)C[C@@H]2O1`, the cytotoxicity at 10 µM was -75.7%. Consider `CCCS(=O)(=O)N1CCC2(CN(c3cnn(C)c3)C(=O)CN2C)C1` (stereo not given), for which the cytotoxicity at 10 µM is -10.7%. As for `O=C(Nc1cccc(CNCc2ccsc2)c1)C1CC1`, the cytotoxicity at 10 µM was -10.7%. The figure for `Cc1noc(C)c1CN1CCC2(CC1)CC(Oc1cccnc1)CO2` (stereo not given) is 17.8%; for `CN(C)C(=O)COC1COC2(CCN(c3cnccn3)CC2)C1` (stereo not given) it is -6.29%; for `CN(C)Cc1cc(=O)n2c(n1)CN(S(=O)(=O)C1CC1)CCC2` it is 4.53%. For `OCCN1CC2(CCN(c3ccccc3)C2)C1` the value was 0.234%. On to `O=C1N(CC2CC2)CCC12CCN(CC1CC1)CC2`, for which the cytotoxicity at 10 µM turned out to be 7.07%. Take `CN(C)CCN1CCCC12CCCN(Cc1ccoc1)C2` (stereo not given): the cytotoxicity at 10 µM worked out at 7.88%.

`CC(C)c1nn(C)c(N(C)C)c1CNCc1cccc(CN(C)C)c1`: the cytotoxicity at 10 µM was -4.22%. For `COc1cc(CNCC(O)c2ccc(C)cc2)cc2c1OCCO2` (stereo not given) the value was -6.61%; for `CS(=O)(=O)N1C[C@H]2CCCN(Cc3ccsc3)[C@H]2C1`, 6.43%; for `O=C(NCc1ccco1)[C@H]1C[C@@H]2CCN(c3ccncn3)C[C@@H]2O1`, -9.58%. For `OCCOCc1ncn2c1CN(Cc1cccs1)CCC2` the value was -82.9%; for `CC(C)Nc1nc2c(c(N(C)C)n1)CCN(Cc1nccn1C)CC2`, 1.35%; for `Cc1cc(CN2C[C@@H]3COC[C@H](C(=O)N4CCCCO4)[C@@H]3C2)no1`, -77.9%. `CC1c2ncc(COCC3CC3)n2CCN1C` (stereo not given): the cytotoxicity at 10 µM amounted to 7.83%. As for `O=C1[C@@H]2CCN(Cc3ccoc3)C[C@@H]2OCCN1c1ccccc1`, the cytotoxicity at 10 µM is -0.928%. On to `Cc1oncc1C(=O)N1C[C@H]2CCCC(N(C)Cc3cccs3)[C@H]2C1` (stereo not given in full), for which the cytotoxicity at 10 µM is 18.8%.
